# Shown are actives, neighbours in structure and some others; about 2.5% of the full set was active somewhere.
# ERAP1 inh – inhibitors of human ERAP1 aminopeptidase; Q9NZ08; recombinant ERAP1, Leu-AMC fluorescence, 60 min; inhibition, % at 10.7 µM; 340,000 tested, 0.15% active;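 active = mean replicate inhibition of at least 30%, or all replicates individually reaching that 30% level; inactive = mean below 30% and not every replicate reaching it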;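 note: 0% = neutral control wells and 100% = L-leucinethiol positive control wells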
# DENV2 CPE – protects cells from dengue virus 2 cytopathic effect; DENV2-infected cells, cytopathic effect rescue, plate reader; CPE inhibition, % at 9.99 µM; 350,000 tested, 1.7% active; AID 651640; in the data active = CPE inhibition above about 20%, passing the limit was not always enough; inconclusive = no clear call, values can overlap the other calls; tested in BHK-21 cells;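 note: 0% = median of neutral control wells and 100% = median of positive control wells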
# SIRT5 block – inhibitors of human sirtuin-5 desuccinylase; Purified SirT5, succinyl-peptide AMC, trypsin-coupled fluorescence; Q9NXA8; AID 652115; 330,000 tested, 1.1% active; inhibition, % at 15 µM; in the data active = inhibition above about 15%; inconclusive = no clear call, values can overlap the other calls
# PglD DTNB – inhibitors of Campylobacter jejuni PglD acetyltransferase; 360,000 tested, 0.098% active; purified PglD enzyme, DTNB colorimetric CoA detection; inhibition, % at 12.5 µM; in the data active = inhibition above about 16%, passing the limit was not always enough; inconclusive = no clear call, values can overlap the other calls
# E-sel inducer – E-selectin induction on HUVECs; activation, % at 7.58 µM; HUVEC E-selectin immunofluorescence imaging; normalized: neutral wells 0, TNF-alpha wells 100; 260,000 tested, 0.37% active;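 active = mean E-selectin-positive cell signal at least 10% of the positive control, reached in at least 60% of replicates, without over 20% cell loss; inconclusive = no rule given, readout overlaps actives, possibly toxicity-flagged; inactive = the rest, including those meeting only one limit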
# Target sequence (P16581 whole entry, looked up): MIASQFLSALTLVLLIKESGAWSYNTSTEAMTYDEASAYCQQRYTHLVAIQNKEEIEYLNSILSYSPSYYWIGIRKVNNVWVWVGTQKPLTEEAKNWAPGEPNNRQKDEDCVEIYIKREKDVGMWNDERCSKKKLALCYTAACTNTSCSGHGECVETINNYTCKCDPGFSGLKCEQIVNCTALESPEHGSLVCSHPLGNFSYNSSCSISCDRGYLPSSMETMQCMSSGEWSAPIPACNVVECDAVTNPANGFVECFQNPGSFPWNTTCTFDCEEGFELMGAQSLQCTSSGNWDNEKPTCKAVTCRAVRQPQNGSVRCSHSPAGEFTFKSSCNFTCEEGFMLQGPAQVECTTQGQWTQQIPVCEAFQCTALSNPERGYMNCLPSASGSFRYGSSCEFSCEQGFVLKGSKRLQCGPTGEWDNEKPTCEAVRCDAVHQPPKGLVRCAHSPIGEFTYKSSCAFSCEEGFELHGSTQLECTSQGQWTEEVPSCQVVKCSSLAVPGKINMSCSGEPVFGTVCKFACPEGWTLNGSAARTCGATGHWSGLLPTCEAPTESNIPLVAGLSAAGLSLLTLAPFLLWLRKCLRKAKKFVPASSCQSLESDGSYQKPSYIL
#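 Assay system: HUVEC primary endothelial cells. Input: 3,000 HUVEC seeded per well. Doses: one compound dose added by pin transfer. Read-out basis: % PE-positive cells. Benchmarks: TNF-alpha high, DMSO low. Detection: immunofluorescence imaging. Buffer or medium: EGM-2, gelatin.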
# Active calls of the source: *; ? = inconclusive; · = not tested or not shown; ! = repeats disagree.
SMILES,ERAP1 inh,DENV2 CPE,SIRT5 block,PglD DTNB,E-sel inducer
COc1ccccc1NC(=O)Nc1cc(C(C)C)ccc1C,-25,-2,-7,-2,·
C/C=C/c1ccc2c(c1)O[C@H](CN(C)C(C)=O)[C@H](C)CN([C@@H](C)CO)S2(=O)=O,1,45*,11,0,0
CC1(c2nnc(Cc3ccccc3)o2)CC(c2ccc(Br)cc2)=NO1 (stereo unspecified),·,·,·,11,0
C[C@@H]1CN([C@@H](C)CO)C(=O)c2cc(NC(=O)Cn3cnnn3)ccc2O[C@H]1CN(C)Cc1ccc(-c2ccccc2)cc1,1,-9,10,0,0
COc1ccc(C(=O)N(C)C2(C)CCS(=O)(=O)C2)cc1OC (stereo unspecified),3,-6,-2,·,0
COCC(=O)N1CCC2CC1c1cc(Cl)ccc12 (stereo unspecified),-4,15,22*,3,0
COc1ccc(OC)c(NC(=O)C2CCCC2)c1,·,·,·,1,·
CC1CCCN(CCOc2cccc(Oc3ccccc3)c2)C1 (stereo unspecified),-2,53*,-8,-1,0
Cc1cccc(NC(=O)C2CCCN2C(=O)NC2CCCCC2)c1 (stereo unspecified),-1,1,·,·,·
CCCN(C)C[C@@H]1Oc2cc(-c3ccccc3OC)ccc2S(=O)(=O)N([C@H](C)CO)C[C@@H]1C,-2,5,32*,-2,-1
C[C@H]1CN([C@@H](C)CO)C(=O)c2cc(NS(=O)(=O)c3ccc(F)cc3)ccc2O[C@H]1CN(C)Cc1ccccc1,3,47*,6,-1,0
COc1ccc(NC(=O)C2CCC(N3C(=O)C4CCCCC4C3=O)CC2)cc1 (stereo unspecified),-4,1,0,1,0
C[C@@H]1CN([C@H](C)CO)C(=O)CCCn2nncc2CO[C@@H]1CN(C)S(=O)(=O)c1cccc(F)c1,5,7,15*!,-6,-1
CSc1nc2c(=S)[nH]c(=S)[nH]c2s1,4,87*,2,·,0
CC(C)CC1NC(=O)c2ccccc2-n2c1nc1ccccc1c2=O (stereo unspecified),-3,40*,2,·,0
COc1cccc(NC(=O)N2[C@@H]3CNC[C@H]2C3c2ccc(-c3ccccc3)cc2)c1 (stereo partly specified),0,99*!,-6,·,1
C[C@@H]1CN([C@H](C)CO)C(=O)Cc2cc(NS(=O)(=O)c3ccc(Cl)cc3)ccc2O[C@@H]1CN(C)Cc1ccc(Oc2ccccc2)cc1,-4,6,11,-2,0
C[C@H](CO)N1C[C@H](C)[C@H](CN(C)C(=O)Nc2ccc(F)cc2)Oc2ncc(C#Cc3ccc(C(F)(F)F)cc3)cc2C1=O,1,2,16*,-3,0
O=C(c1ccccc1)C1CN(Cc2ccccc2)CCC1(O)c1ccccc1 (stereo unspecified),0,-2,-2,-4,3
CCCCCCCCCCCCCCCC[n+]1cccc2ccccc21,108*,-4,6,·,·
O=C(Nc1nccs1)c1cccc2ccccc12,-2,5,18*,-5,·
CCN1C(=NCCc2c[nH]c3ccccc23)N[C@@H](c2ccccc2)[C@H](C(=O)OC)[C@H]1C,-1,27*,·,1,0
O=C(C[C@@H]1CC[C@H](NC(=O)Nc2ccccc2F)[C@H](CO)O1)NCc1ccc(-c2ccccc2)cc1,1,-1,5,·,0
CN(C)c1ccc(CCc2ccc(N)cc2)cc1,-4,26*,-4,2,·
C[C@H](CO)N1C[C@H](C)[C@H](CN(C)CC2CC2)Oc2ccc(NC(=O)CCC(F)(F)F)cc2CC1=O,2,21*,6,-1,0
SMILES,ERAP1 inh,DENV2 CPE,SIRT5 block,PglD DTNB,E-sel inducer
CCc1c(-c2cccc(Cl)c2)ncn1Cc1cccc(-c2ccccc2)c1,-6,22*,5,·,0
C[C@@H]1CN([C@H](C)CO)C(=O)c2cc(NS(C)(=O)=O)ccc2O[C@@H](C)CCCCO[C@@H]1CN(C)S(=O)(=O)c1ccc(Cl)cc1,3,1,0,-3,0
C[C@@H]1CN([C@H](C)CO)C(=O)c2cccc(NS(=O)(=O)c3ccccc3)c2O[C@@H]1CN(C)Cc1ccncc1,-2,-3,-3,-2,0
O=S(=O)(c1ccc(F)cc1)N1CC[C@@H]2[C@@H](CO)Nc3ccc(-c4ccc(F)cc4)cc3[C@@H]21,·,51*,·,-1,0
CN(Cc1ccccc1)C(=O)c1ccc(NC(=O)C2CCCN(C(=O)OC(C)(C)C)C2)cc1 (stereo unspecified),4,14,6,-3,·
NC(=O)/C(=C/c1ccco1)C(N)=S,2,-4,17*,·,0
CC(=O)Nc1ccc(S(=O)(=O)N2CCN(c3ccccn3)CC2)cc1,·,·,·,5,·
CC(C)Cc1cc(C(=O)N2CCC(N3CCC(C(=O)N4CCCC4)CC3)CC2)n[nH]1,0,-4,4,1,0
C[C@@H]1CN([C@@H](C)CO)C(=O)c2cc(-c3cccnc3)cnc2O[C@H]1CN(C)C(=O)Nc1ccc(F)cc1,-3,0,-2,1,0
C[C@@H]1CCCCO[C@H](CN(C)Cc2ccncc2)[C@@H](C)CN([C@@H](C)CO)C(=O)c2cc(NC(=O)NC3CCCCC3)ccc2O1,-2,75*,6,-1,0
C[C@H](CO)N1C[C@H](C)[C@@H](CN(C)CC2CC2)Oc2ccc(NS(=O)(=O)c3ccc(Cl)cc3)cc2CC1=O,-2,6,2,2,2
Cc1nc2scc(C)n2c(=O)c1S(=O)(=O)Nc1ccc(N2CCN(C(=O)C(C)C)CC2)cc1,2,51*,10,3,·
CCOc1ccc(S(=O)(=O)N2CCC(C(=O)NCc3cccnc3)CC2)cc1,6,-10,6,-1,41*
CC1CCc2sc(C(=O)NN=C3CCCC3)cc2C1 (stereo unspecified),-8,52*,-3,-2,0
C[C@H](CO)N1C[C@H](C)[C@@H](CN(C)C(=O)CCCN(C)C)OCCCC[C@H](C)Oc2ccc(NC(=O)CCCN(C)C)cc2C1=O,-2,85*,6,0,·
Cc1c(C(=O)OC2CCCCC2)sc2nc[nH]c(=O)c12,·,·,·,-3,·

# Compound activity as filed in PubChem BioAssay.
